Reference: ChEMBL document CHEMBL4138104, “Indole carboxylic acid esters of melampomagnolide B are potent anticancer agents against both hematological and solid tumor cells” (Eur J Med Chem, 2017)

Experiments:
Format in all cases: functional
[1] = system: HOP-92; test: Growth inhibition of human HOP92 cells incubated for 48 hrs by sulforhodamine B assay; conditions: HOP-92, 48 h
Procedure, shortened: (§1)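 NCI-60 screen. Compounds were dosed at five concentrations spanning 10^-4 to 10^-8 M for 48 h at 37 °C. Cells were TCA-fixed, stained with 0.4% SRB and read at 515 nm against time-zero and vehicle controls. GI50 is the concentration giving a 50% reduction in net protein increase.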

[2] = system: SF-268; test: Growth inhibition of human SF268 cells incubated for 48 hrs by sulforhodamine B assay; conditions: SF-268, 48 h; procedure, shortened: as §1
[3] = system: KM12; test: Growth inhibition of human KM12 cells incubated for 48 hrs by sulforhodamine B assay; conditions: KM12, 48 h; procedure, shortened: as §1
[4] = system: K562; test: Growth inhibition of human K562 cells incubated for 48 hrs by sulforhodamine B assay; conditions: K562, 48 h; procedure, shortened: as §1
[5] = system: NCI-H226; test: Growth inhibition of human NCI-H226 cells incubated for 48 hrs by sulforhodamine B assay; conditions: NCI-H226, 48 h; procedure, shortened: as §1
[6] = system: OVCAR-8; test: Growth inhibition of human OVCAR8 cells incubated for 48 hrs by sulforhodamine B assay; conditions: OVCAR-8, 48 h; procedure, shortened: as §1
[7] = system: NCI-H460; test: Growth inhibition of human NCI-H460 cells incubated for 48 hrs by sulforhodamine B assay; conditions: NCI-H460, 48 h; procedure, shortened: as §1
[8] = system: HCT-15; test: Growth inhibition of human HCT15 cells incubated for 48 hrs by sulforhodamine B assay; conditions: HCT-15, 48 h; procedure, shortened: as §1
[9] = system: SNB-19; test: Growth inhibition of human SNB19 cells incubated for 48 hrs by sulforhodamine B assay; conditions: SNB-19, 48 h
Procedure, shortened: (§2)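 NCI-60 screen run at NCI. Cells grown in RPMI medium with 5% FBS and 2 mM L-glutamine, plated at 5,000–40,000 cells/well, and preincubated 24 h at 37 °C. Time-zero plates were TCA-fixed. Compounds came from DMSO stocks and were tested at five concentrations from 10^-4 to 10^-8 M for 48 h. Cells were then TCA-fixed, stained with 0.4% SRB, and OD read at 515 nm. GI50 is the concentration giving a 50% reduction in net protein increase versus control.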

[10] = system: A549; test: Growth inhibition of human A549/ATCC cells incubated for 48 hrs by sulforhodamine B assay; conditions: A549, 48 h; procedure, shortened: as §1
[11] = system: LOX IMVI; test: Growth inhibition of human LOXIMVI cells incubated for 48 hrs by sulforhodamine B assay; procedure, shortened: as §1
[12] = system: NCI-H23; test: Growth inhibition of human NCI-H23 cells incubated for 48 hrs by sulforhodamine B assay; conditions: NCI-H23, 48 h; procedure, shortened: as §1
[13] = system: MCF7; test: Growth inhibition of human MCF7 cells incubated for 48 hrs by sulforhodamine B assay; conditions: MCF7, 48 h; procedure, shortened: as §1
[14] = system: A498; test: Growth inhibition of human A498 cells incubated for 48 hrs by sulforhodamine B assay; conditions: A498, 48 h; procedure, shortened: as §1
[15] = system: CCRF-CEM; test: Growth inhibition of human CCRF-CEM cells incubated for 48 hrs by sulforhodamine B assay; procedure, shortened: as §1
[16] = system: RXF 393; test: Growth inhibition of human RXF393 cells incubated for 48 hrs by sulforhodamine B assay; conditions: RXF 393, 48 h; procedure, shortened: as §1
[17] = system: U-251; test: Growth inhibition of human U251 cells incubated for 48 hrs by sulforhodamine B assay; conditions: U-251, 48 h; procedure, shortened: as §2
[18] = system: HCC 2998; test: Growth inhibition of human HCC2998 cells incubated for 48 hrs by sulforhodamine B assay; conditions: HCC 2998, 48 h; procedure, shortened: as §1
[19] = system: SW-620; test: Growth inhibition of human SW620 cells incubated for 48 hrs by sulforhodamine B assay; conditions: SW-620, 48 h; procedure, shortened: as §2
[20] = system: HL-60(TB); test: Growth inhibition of human HL-60(TB) cells incubated for 48 hrs by sulforhodamine B assay; conditions: HL-60, 48 h
Procedure, shortened: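 Performed at NCI's 60-line screen. Cells grown in RPMI with 5% FBS and 2 mM L-glutamine, plated 5,000–40,000 cells/well and incubated 24 h at 37 °C before compound addition. DMSO stocks were diluted in medium with gentamicin, and five concentrations spanning 10^-4 to 10^-8 M were tested. Exposure was 48 h. Cells were fixed with TCA, stained with SRB, and read at 515 nm. GI50 taken from log dose-response curves as 50% reduction in net protein increase versus control.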

[21] = system: NCI-H322M; test: Growth inhibition of human NCI-H322M cells incubated for 48 hrs by sulforhodamine B assay; procedure, shortened: as §1
[22] = system: HCT-116; test: Growth inhibition of human HCT116 cells incubated for 48 hrs by sulforhodamine B assay; conditions: HCT-116, 48 h; procedure, shortened: as §1
[23] = Cytotoxicity against human M9-ENL1 cells assessed as reduction in cell viability by trypan blue staining-based assay
Procedure, shortened: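 M9-ENL1 AML cells (MLL-ENL-transduced human blood cells) plated at 10^6 cells/mL in alpha-MEM with 5% human plasma, 20% FBS, SCF, IL-3, IL-7 and FLT3. Drug diluted from DMSO stock into PBS, final DMSO ≤0.5%. After 24 h exposure, dead cells assessed by trypan blue and by flow cytometry (Annexin V/PI or Annexin V/7-AAD). Viability normalized to vehicle; EC50 from dose-response curves; triplicate.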

[24] = system: SK-MEL-28; test: Growth inhibition of human SK-MEL-28 cells incubated for 48 hrs by sulforhodamine B assay; conditions: SK-MEL-28, 48 h; procedure, shortened: as §1
[25] = system: Malme-3M; test: Growth inhibition of human MALME-3M cells incubated for 48 hrs by sulforhodamine B assay; procedure, shortened: as §1
[26] = system: UACC-257; test: Growth inhibition of human UACC257 cells incubated for 48 hrs by sulforhodamine B assay; conditions: UACC-257, 48 h; procedure, shortened: as §2
[27] = system: MOLT-4; test: Growth inhibition of human MOLT4 cells incubated for 48 hrs by sulforhodamine B assay; conditions: MOLT-4, 48 h; procedure, shortened: as §1
[28] = system: SF-295; test: Growth inhibition of human SF295 cells incubated for 48 hrs by sulforhodamine B assay; conditions: SF-295, 48 h; procedure, shortened: as §1
[29] = system: SK-OV-3; test: Growth inhibition of human SKOV3 cells incubated for 48 hrs by sulforhodamine B assay; conditions: SK-OV-3, 48 h; procedure, shortened: as §1
[30] = system: RPMI-8226; test: Growth inhibition of human RPMI8226 cells incubated for 48 hrs by sulforhodamine B assay; conditions: RPMI-8226, 48 h; procedure, shortened: as §1
[31] = system: NCI/ADR-RES; test: Growth inhibition of human NCI/ADR-RES cells incubated for 48 hrs by sulforhodamine B assay; procedure, shortened: as §1
[32] = system: OVCAR-5; test: Growth inhibition of human OVCAR5 cells incubated for 48 hrs by sulforhodamine B assay; conditions: OVCAR-5, 48 h; procedure, shortened: as §1
[33] = system: HT-29; test: Growth inhibition of human HT-29 cells incubated for 48 hrs by sulforhodamine B assay; conditions: HT-29, 48 h; procedure, shortened: as §1
[34] = system: NCI-H522; test: Growth inhibition of human NCI-H522 cells incubated for 48 hrs by sulforhodamine B assay; conditions: NCI-H522, 48 h; procedure, shortened: as §1
[35] = system: SF-539; test: Growth inhibition of human SF539 cells incubated for 48 hrs by sulforhodamine B assay; conditions: SF-539, 48 h; procedure, shortened: as §1
[36] = system: UO-31; test: Growth inhibition of human UO31 cells incubated for 48 hrs by sulforhodamine B assay; conditions: UO-31, 48 h; procedure, shortened: as §2
[37] = system: SN12C; test: Growth inhibition of human SN12C cells incubated for 48 hrs by sulforhodamine B assay; procedure, shortened: as §1

SMILES | GI50 [1] | GI50 [2] | GI50 [3] | GI50 [4] | GI50 [5] | GI50 [6] | GI50 [7] | GI50 [8] | GI50 [9] | GI50 [10] | GI50 [11] | GI50 [12] | GI50 [13] | GI50 [14] | GI50 [15] | GI50 [16] | GI50 [17] | GI50 [18] | GI50 [19] | GI50 [20] | further results
C=C1C(=O)O[C@@H]2C3O[C@]3(C)CC/C=C(\C)CC[C@@H]12 (stereo partly drawn) | 13500 nM | 25100 nM | 16200 nM | 22600 nM | 20500 nM | 17100 nM | 18800 nM | 10200 nM | 70900 nM | 91800 nM | 8240 nM | 20200 nM | 16400 nM | 7040 nM | 9160 nM | 12200 nM | 41500 nM | 24100 nM | 14500 nM | 5710 nM | GI50 [21]: 21700 nM; GI50 [22]: 10800 nM; EC50 [23]: 5500 nM; GI50 [24]: 21000 nM; GI50 [25]: 13800 nM; GI50 [26]: 14400 nM; GI50 [27]: 14300 nM; GI50 [28]: 28900 nM; GI50 [29]: 54700 nM; GI50 [30]: 8200 nM; GI50 [31]: 15000 nM; GI50 [32]: 34100 nM; GI50 [33]: 23500 nM; GI50 [34]: 5470 nM; GI50 [35]: 18900 nM; GI50 [36]: 41900 nM; GI50 [37]: 22800 nM
C=C1C(=O)O[C@@H]2[C@H]3O[C@]3(C)CC/C=C(/COC(=O)/C=C/c3c[nH]c4ccccc34)CC[C@@H]12 | 150 nM | 220 nM | 400 nM | 270 nM | 230 nM | 190 nM | 1010 nM | 180 nM | 640 nM | 1270 nM | 50 nM | 1250 nM | 220 nM | 270 nM | 70 nM | 170 nM | 210 nM | 270 nM | 180 nM | 250 nM | GI50 [21]: 1730 nM; GI50 [22]: 180 nM; EC50 [23]: 700 nM; GI50 [24]: 330 nM; GI50 [25]: 280 nM; GI50 [26]: 350 nM; GI50 [27]: 300 nM; GI50 [28]: 1620 nM; GI50 [29]: 1880 nM; GI50 [30]: 30 nM; GI50 [31]: 350 nM; GI50 [32]: 310 nM; GI50 [33]: 190 nM; GI50 [34]: 180 nM; GI50 [35]: 260 nM; GI50 [36]: 150 nM; GI50 [37]: 190 nM
C=C1C(=O)O[C@@H]2[C@H]3O[C@]3(C)CC/C=C(/COC(=O)c3cc4ccccc4o3)CC[C@@H]12 | 1440 nM | 1560 nM | 2020 nM | 1150 nM | 1740 nM | 2430 nM | 2000 nM | 1070 nM | 3160 nM | 2910 nM | 1420 nM | 1980 nM | 390 nM | 12900 nM | 330 nM | 1430 nM | 1630 nM | 2470 nM | 660 nM | 1220 nM | GI50 [21]: 5520 nM; GI50 [22]: 320 nM; EC50 [23]: 2900 nM; GI50 [24]: 1750 nM; GI50 [25]: 1660 nM; GI50 [26]: 1520 nM; GI50 [27]: 1770 nM; GI50 [28]: 5900 nM; GI50 [29]: 16700 nM; GI50 [30]: 710 nM; GI50 [31]: 2590 nM; GI50 [32]: 1880 nM; GI50 [33]: 820 nM; GI50 [34]: 680 nM; GI50 [35]: 1450 nM; GI50 [36]: 1460 nM; GI50 [37]: 1780 nM
C=C1C(=O)O[C@@H]2[C@H]3O[C@]3(C)CC/C=C(/COC(=O)c3cc4cc(OC)ccc4[nH]3)CC[C@@H]12 | 440 nM | 1660 nM | 1540 nM | 560 nM | 1570 nM | 1580 nM | 1830 nM | 320 nM | 1570 nM | 1660 nM | 300 nM | 1490 nM | 340 nM | 1630 nM | 340 nM | 1140 nM | 1600 nM | 1540 nM | 640 nM | 320 nM | GI50 [21]: 1880 nM; GI50 [22]: 420 nM; EC50 [23]: 1800 nM; GI50 [24]: 1230 nM; GI50 [25]: 1610 nM; GI50 [26]: 1610 nM; GI50 [27]: 1320 nM; GI50 [28]: 2420 nM; GI50 [29]: 4900 nM; GI50 [30]: 500 nM; GI50 [31]: 1680 nM; GI50 [32]: 1770 nM; GI50 [33]: 350 nM; GI50 [34]: 700 nM; GI50 [35]: 1020 nM; GI50 [36]: 1120 nM; GI50 [37]: 1770 nM
